Yeast growth inh – chemicals that inhibit yeast BB579 growth in restrictive medium (lifespan-shortening candidates); S. cerevisiae BB579 growth, OD615, 48 h; inhibition, % at 10 µM; 140,000 tested, 0.51% active; AID 804;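 active means inhibition above a set limit, 3 SD over the mean compound inhibition, cut at about 44% in these data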
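Material: Saccharomyces cerevisiae DeaD strain BB579, replicative lifespan model yeast; buffer or medium: CSMM-D restrictive synthetic medium containing dextrose (glucose); compound: 10 µM single dose, DMSO 0.25%; timing: 48 h compound exposure at 30 °C after 4 h preincubation; signal: turbidity as optical density at 615 nm; benchmarks: positive control amphotericin B 10 µg/mL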
Yeast life ext – extends the lifespan of yeast; S. cerevisiae growth with nicotinamide, OD615; deaD strain in restrictive glucose medium; inhibition of the nicotinamide effect, % at 10 µM; 130,000 tested, 0.68% active;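 active means inhibition above a set limit, placed 3 SD over the median of all compounds, cut at about 26% in these data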;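 further: 0% = nicotinamide-treated wells and 100% = cells grown without nicotinamide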
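Material: Modified budding yeast, DeaD strain | Medium: Restrictive glucose medium | Probe or stimulus: 1.5 mM nicotinamide | Dosing: Single dose 10 µM compound, 0.25% DMSO | Times: 48 h at 30 °C | Technique: OD615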
RAM network inh – inhibitors of the yeast RAM network; S. cerevisiae dse1pr::URA3 reporter, 5-FOA growth OD615, 2 d; analog-sensitive cbk1-as2 kinase mutant strain; inhibition, % at 50 µM; 190,000 tested, 1.8% active;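 active means inhibition above a set limit, 3 SD over mean compound inhibition, cut at about 8.4% in these data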;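 further: 0% = DMSO-only wells with no growth and 100% = 10 µM 1-NA-PP1 full growth; inhibition rescues growth on 5-FOA so higher OD means more RAM inhibition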
Measles CPE – protection of cells from measles virus. 140,000 tested, 1.5% active. Measles virus-infected cells, CPE protection, absorbance. protection (pct of control), % at 4 µM; in the data active means protection mostly above about 24%, no sharp cut-off; inactive means mostly below about 26%
Active calls of the source: *; x = no result shown. Shown are actives, neighbours in structure and some others; about 3.8% of the full set was active somewhere.

SMILES | Yeast growth inh | Yeast life ext | RAM network inh | Measles CPE
CSC1=NC(C)(C)CC2(C)Nc3ccccc3N12 (stereo not drawn) | -51.6 | 9.8 | 0.6 | 18.2*
CC1CCc2cc(F)cc3c(O)c(C(=O)NCC4CCCO4)c(=O)n1c23 (stereo not drawn) | -66.0 | -0.9 | 11.3* | 14.3
Cc1ccc(-c2nc(C3CCCN(S(=O)(=O)c4ccc(C(C)(C)C)cc4)C3)no2)cc1 (stereo not drawn) | -75.8 | 0.2 | 2.3 | 11.2
CC(=O)/C=C/n1c(=S)oc2ccccc21 | 20.8 | 39.4* | -1.1 | 0.9
O=C(COC(=O)c1cccc(S(=O)(=O)NCc2ccccc2)c1)c1ccc2c(c1)OCCO2 | -40.6 | 0.3 | 7.3 | 8.3
O=C1C=C(NCc2ccc3c(c2)OCO3)CC(c2ccccc2)C1 (stereo not drawn) | x | x | 3.9 | x
CCc1ccc(OCC(=O)NC(NC(=S)Nc2ccccc2C)C(Cl)(Cl)Cl)cc1 (stereo not drawn) | -10.4 | 11.5 | 4.5 | 15.2
CCn1c(CCNC(=O)c2cccs2)nnc1SCC(=O)Nc1cccc(Cl)c1 | -14.3 | x | 1.0 | 24.0
CCc1nnc(NC(=O)CN2C(=O)c3ccccc3S2(=O)=O)s1 | -21.4 | -0.8 | 2.1 | 39.5*
O=C1NC2(CCCCC2)N=C1c1ccc(F)cc1 | -51.9 | -7.2 | 1.5 | 6.5
C=CCN1C(=O)S/C(=C\c2ccc(N3CCOCC3)cc2C)C1=O | -24.8 | -5.2 | 8.6* | 4.7
CC(=O)C1=C(O)C(=O)N(Cc2cccnc2)C1c1ccccc1Cl (stereo not drawn) | -11.8 | 18.3 | 1.0 | 40.7
Cc1ccccc1C1C(C#N)=C2N=C(N)c3c(sc4c3CCCCC4)N2C2=C1C(=O)CCC2 (stereo not drawn) | -5.7 | -15.3 | 2.1 | 28.4
COc1ccc(S(=O)(=O)N2CCC(C(=O)NCCc3ccccc3)CC2)cc1OC | -9.2 | -2.0 | 1.9 | 31.9
Cc1cc(C)c2cc(C#N)c(N3CCCC3)nc2c1 | -40.5 | -26.7 | 0.9 | 37.8*
COc1cc(/C=N/OCC(=O)Nc2cc(C)on2)ccc1OCc1ccccc1 | -71.5 | 3.4 | 8.3 | 75.4*
Cc1nnc(SCC(=O)c2ccc(Cl)cc2)n(N)c1=O | x | x | 1.5 | x
CCn1c(=O)c(C(=O)NNS(=O)(=O)c2ccc(Br)cc2)c(O)c2ccccc21 | x | x | 3.1 | x
O=C(CSc1nnc(-c2ccncc2)n1-c1ccccc1)Nc1ccc(C(=O)O)cc1 | x | x | 0.6 | x
CCOC(=O)N1CCN=C1SCc1ccc(Cl)c(Cl)c1 | x | x | -1.9 | x
NC(=O)Cn1c(=O)n(CCC(=O)NCCSCc2ccccc2)c(=O)c2ccccc21 | x | x | 1.7 | x
CCCCOc1ccc(C(C)NC(=O)C2CCCN(S(=O)(=O)CC)C2)cc1 (stereo not drawn) | 19.4 | -3.0 | 2.4 | 37.9*
N#Cc1cc2c(nc1SCC(=O)Nc1nccs1)CCCCC2 | -42.5 | 10.9 | 6.6 | 34.3*
COCCCNC(=O)/C(C#N)=c1\s/c(=C\c2ccccc2OC(F)F)c(=O)n1CCCOC | -26.6 | 6.9 | 3.3 | 3.7
CN(c1ccccc1)C1CCCCC1NS(=O)(=O)c1ccc(Cl)cc1 (stereo not drawn) | 11.0 | 35.6* | 0.5 | 36.8
SMILES | Yeast growth inh | Yeast life ext | RAM network inh | Measles CPE
Cc1csc(SCC(=O)Nc2ccccc2[N+](=O)[O-])n1 | x | x | -0.4 | x
CCn1c(CCNC(=O)c2cccs2)nnc1SCC(=O)Nc1nc(-c2ccccc2)cs1 | -4.2 | x | 2.7 | 34.5*
CCOc1cc(/C=C\[N+](=O)[O-])ccc1OCC(=O)Nc1ccccc1C | -41.6 | 92.0* | -0.3 | 4.5
COc1ccc(NC(=O)Cc2coc3cc(C)c(C(C)C)cc23)cc1S(=O)(=O)N1CCOCC1 | 4.6 | -6.2 | 0.5 | 29.5
O=C(Nc1ccccn1)c1c(O)c2cccc3c2n(c1=O)CCC3 | -18.5 | 0.3 | -0.8 | 15.6
COc1ccc2cc(C(=O)O)ccc2c1 | 83.8* | -28.6 | -1.2 | 1.9
CCC(C(=O)NC1CCCC1)N(C(=O)Cn1nnc(-c2ccc(C)o2)n1)c1cnc2ccccc2c1 (stereo not drawn) | -22.2 | -4.5 | 5.9 | 8.4
C(=N\Nc1ccccn1)/c1ccc2c(c1)OCCO2 | x | x | 0.2 | x
O=C1/C(=N/n2cnnc2)c2ccccc2N1Cc1ccccc1 | -42.2 | 38.9* | 3.1 | 3.7
O=C1CCN2C=Nc3cccc4ccc1c2c34 | 56.5* | -11.6 | 0.9 | 11.8
O=C(NCc1cccnc1)c1ccc(S(=O)(=O)N2CCCCC2)cc1 | -79.6 | 115.5* | 0.0 | 9.5
O=C(CSc1ccc(Cl)cc1)N1CCN(c2ncc(C(F)(F)F)cc2Cl)CC1 | -53.9 | -4.8 | 11.3* | 21.6
COc1ccc(-c2csc(NC(=S)NC(=O)/C=C/c3ccco3)n2)cc1OC | -18.3 | 4.0 | 9.7* | 0.1
CCN(CC)S(=O)(=O)c1cc(NC(=O)COC(=O)CCC(=O)c2ccc(F)cc2)ccc1C | -37.1 | 1.3 | 9.5* | 5.1
CCO[C@H]1OC(C(=O)N2CCOCC2)=C[C@@H](C2CC2)[C@@H]1CCCO | x | x | -0.6 | x
COc1ccc(-n2nc(C(=O)NCc3ccco3)c3c4ccccc4n(C)c3c2=O)cc1Cl | -33.1 | 6.1 | 9.8* | 11.1
COC(=O)c1sc(-c2ccccc2)cc1NC(=O)c1cc(OC)cc(OC)c1 | -42.0 | 10.4 | 8.8* | 4.7
Clc1cccc(Cl)c1CSc1nnc(/C=C/c2ccccc2)o1 | -59.5 | 1.3 | 10.7* | 18.4
COc1ccc(-c2[nH]ncc2Oc2ccccc2OC)c(O)c1 | -9.3 | 5.1 | 0.1 | 1.1
O=C(CSc1oc(-c2cccs2)nc1S(=O)(=O)c1ccc(F)cc1)NCC1CCCO1 (stereo not drawn) | -14.0 | -8.1 | 9.1* | 18.9
O=C(Nc1ccccc1)C1=C[C@H](c2csc3ccccc23)C[C@H](OCCCCO)O1 | x | x | 10.8* | x
COc1ccccc1/C=C(/C(=O)OCC(=O)NCc1ccccc1)c1ccccc1 | -35.9 | 3.6 | 10.2* | 3.5
CCOc1ccccc1NC(=O)CNS(=O)(=O)c1ccc2nc(C)sc2c1 | x | x | 3.5 | x
CCc1nn2cc(C(=O)c3cc(Cl)ccc3O)cnc2c1-c1ccc(F)cc1 | -32.5 | 5.5 | 5.0 | 17.4
CS(=O)(=O)N(CC(=O)Nc1ccccc1Sc1ccccc1)c1cccc(Br)c1 | -40.8 | 2.4 | 11.3* | 7.2
SMILES | Yeast growth inh | Yeast life ext | RAM network inh | Measles CPE
O=C(NCc1ccccc1)C1=C[C@H](c2ccc(Br)cc2)C[C@H](OCc2ccc(CO)cc2)O1 | x | x | 10.6* | x
CCOC(=O)c1c(C2CC2)csc1NC(=O)COC(=O)CCS(=O)(=O)c1ccc(C)cc1 | -7.9 | 1.8 | 9.2* | 4.1
Cc1cc(C(=O)CN2C(=O)NC(C)(CC(C)C)C2=O)c(C)n1-c1ccc2c(c1)OCO2 (stereo not drawn) | -20.6 | 64.5* | 1.1 | 11.4
O=C(Nc1ccc(F)cc1)c1ccc(CSc2ccccc2)o1 | -13.5 | -8.7 | -0.1 | 5.0
CC(C)CN1C(=S)SC(C)(C)C1n1oc(=O)n(-c2ccc(Cl)cc2)c1=O (stereo not drawn) | -20.5 | -12.6 | 7.4 | 29.2
O=C(Nc1ccc(Cl)cc1)NC1CCCC1Cc1ccco1 (stereo not drawn) | -11.1 | -23.9 | 8.8* | 35.8
Nc1cccc2nc3ccccc3cc12 | 58.7* | -5.5 | 2.6 | 2.9
CCn1nnnc1SCC(=O)N1CCOCC1 | 12.2 | -0.5 | 0.1 | 27.9*
O=C(CC1NCCNC1=O)Nc1ccc([N+](=O)[O-])cc1 (stereo not drawn) | x | x | 2.0 | x
CC(=O)Oc1ccccc1N(C(C)=O)S(=O)(=O)c1cccc([N+](=O)[O-])c1 | x | x | -0.1 | x
COc1ccc(/C=C/C2=NN(Cc3ccccc3)C(=O)CC2)cc1 | x | x | 5.1 | x
CCn1c(C)nc2cc(-c3nnc(-c4c(-c5ccccc5)noc4C)o3)ccc21 | -9.9 | -4.4 | 0.6 | 50.2*

Screening data as filed in PubChem.
